Results on five molecules are retold here after ChEMBL document CHEMBL1135756, “Solid phase synthesis and evaluation of Tyr-Tic-Phe-Phe(p-NHCOCH(2)Br) ([Phe(p-bromoacetamide)(4)]TIPP), a potent affinity label for delta opioid receptors” (J Med Chem, 2002).

The target of assay [1] is T1, Delta-type opioid receptor (Mus musculus, UniProt P32300). The assay is described as follows: Inhibitory activity against Opioid receptor delta 1 using [3H]DPDPE. The method, boiled down:
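Competition binding on membranes of CHO cells stably transfected with cloned δ opioid receptors, using [³H]DPDPE as radioligand under standard (equilibrium) conditions. IC50 is the mean ± SEM of 3–7 independent determinations.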

The target of assay [2] is T1, Delta-type opioid receptor. The assay is described as follows: Binding affinity towards Opioid receptor delta 1. The method, boiled down:
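Competition binding against [³H]DPDPE on membranes of CHO cells stably transfected with cloned δ opioid receptors, under standard (equilibrium) conditions. The IC₅₀ is displacement of radioligand, averaged over 3–7 independent determinations ± SEM.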

Another assay has as its target Mu-type opioid receptor (Rattus norvegicus, UniProt P33535). The assay is described as follows: Inhibitory activity against Opioid receptor mu 1 using [3H]DAMGO.
Assay [3] has as its target Delta-type opioid receptor (Mus musculus) (UniProt P32300). The assay is described as follows: Inhibition of cyclic adenosine 3',5'-monophosphate (cAMP) formation by recombinant Opioid receptor delta 1 in adenylyl cyclase assay. The assay is classed as functional. As to conditions: concentration not given here.
Assay [4] addresses Kappa-type opioid receptor (Cavia porcellus, UniProt P41144). The assay is described as follows: Inhibitory activity against Opioid receptor kappa 1 using [3H]diprenorphine.

Non-standard residues stand in square brackets, D forms with d. Residues, ends and D or L forms follow the SMILES beside them. *: point of attachment. Phe(4-NH2) = Nc1ccc(C[C@H](N)C(=O)O)cc1; Tic = O=C(O)[C@@H]1Cc2ccccc2CN1; BrAc = O=C(CBr)*

Mu-type opioid receptor, sequence (P33535 whole entry): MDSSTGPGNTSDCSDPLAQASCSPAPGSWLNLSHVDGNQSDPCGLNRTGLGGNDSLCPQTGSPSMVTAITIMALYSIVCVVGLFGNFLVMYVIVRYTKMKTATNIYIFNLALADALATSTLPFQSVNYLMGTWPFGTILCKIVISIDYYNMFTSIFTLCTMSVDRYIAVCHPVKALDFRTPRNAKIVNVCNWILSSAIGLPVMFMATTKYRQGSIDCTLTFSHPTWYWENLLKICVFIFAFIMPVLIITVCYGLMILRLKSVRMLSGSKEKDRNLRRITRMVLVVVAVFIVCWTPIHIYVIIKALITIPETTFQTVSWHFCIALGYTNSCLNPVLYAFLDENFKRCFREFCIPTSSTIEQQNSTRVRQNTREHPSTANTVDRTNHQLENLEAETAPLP
T1 sequence (P32300 whole entry): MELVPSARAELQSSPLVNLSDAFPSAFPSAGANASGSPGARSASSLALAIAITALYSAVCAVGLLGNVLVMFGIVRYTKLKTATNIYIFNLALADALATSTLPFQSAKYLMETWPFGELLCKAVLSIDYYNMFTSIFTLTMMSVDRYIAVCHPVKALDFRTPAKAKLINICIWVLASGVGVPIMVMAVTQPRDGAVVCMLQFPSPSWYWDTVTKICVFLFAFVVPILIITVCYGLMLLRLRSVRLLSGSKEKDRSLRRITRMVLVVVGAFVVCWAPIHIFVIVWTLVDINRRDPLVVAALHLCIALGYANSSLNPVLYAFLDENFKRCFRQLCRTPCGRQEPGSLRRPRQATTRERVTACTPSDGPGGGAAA
Kappa-type opioid receptor, sequence (P41144 whole entry): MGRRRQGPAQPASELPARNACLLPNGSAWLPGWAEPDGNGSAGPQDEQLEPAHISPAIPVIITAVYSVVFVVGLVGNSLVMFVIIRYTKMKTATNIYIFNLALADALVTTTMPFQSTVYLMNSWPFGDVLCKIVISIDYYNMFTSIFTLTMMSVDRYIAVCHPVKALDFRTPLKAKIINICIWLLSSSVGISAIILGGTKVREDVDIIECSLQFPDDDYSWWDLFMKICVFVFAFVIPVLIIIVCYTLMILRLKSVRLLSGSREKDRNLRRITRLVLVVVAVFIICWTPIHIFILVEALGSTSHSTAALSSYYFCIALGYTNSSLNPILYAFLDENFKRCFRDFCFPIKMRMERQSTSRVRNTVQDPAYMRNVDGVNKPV
Delta-type opioid receptor (Mus musculus), sequence (P32300 whole entry): as the sequence (P32300 whole entry) above

`N[C@@H](Cc1ccc(O)cc1)C(=O)N1Cc2ccccc2C[C@H]1C(=O)N[C@@H](Cc1ccccc1)C(=O)N[C@@H](Cc1ccccc1)C(=O)O` (H-Y[Tic]FF-OH): the IC50 in assay [1] turned out to be 0.0141 µM; against Mu-type opioid receptor, 10 µM. The Ki in assay [2] amounted to 0.00122 µM.

With `N[C@@H](Cc1ccc(O)cc1)C(=O)N1Cc2ccccc2C[C@H]1C(=O)N[C@@H](Cc1ccccc1)C(=O)N[C@@H](Cc1ccc(NC(=O)CBr)cc1)C(=O)O` (H-Y[Tic]F[Phe(4-NH2)](BrAc)-OH), the IC50 was 0.0054 µM in assay [1], greater than 10 µM in assay [4] and greater than 5.39 µM against Mu-type opioid receptor. The inhibition in assay [3] was 65%.

As for `Nc1ccc(C[C@H](NC(=O)[C@H](Cc2ccccc2)NC(=O)[C@@H]2Cc3ccccc3CN2C(=O)[C@@H](N)Cc2ccc(O)cc2)C(=O)O)cc1` (H-Y[Tic]F[Phe(4-NH2)]-OH), the IC50 in assay [1] was 0.0199 µM; in assay [4], greater than 10 µM; at Mu-type opioid receptor, greater than 10 µM.

`N[C@@H](Cc1ccc(O)cc1)C(=O)N1Cc2ccccc2C[C@H]1C(=O)N[C@@H](Cc1ccc(NC(=O)CBr)cc1)C(=O)N[C@@H](Cc1ccccc1)C(=O)O` (H-Y[Tic][Phe(4-NH2)](BrAc)F-OH): the IC50 is 0.065 µM in assay [1] and greater than 10 µM on Mu-type opioid receptor.

For `Nc1ccc(C[C@H](NC(=O)[C@@H]2Cc3ccccc3CN2C(=O)[C@@H](N)Cc2ccc(O)cc2)C(=O)N[C@@H](Cc2ccccc2)C(=O)O)cc1` (H-Y[Tic][Phe(4-NH2)]F-OH), the IC50 in assay [1] was 0.0362 µM; at Mu-type opioid receptor, greater than 10 µM.

For orientation: IC50 means the concentration that gives 50% inhibition. Lower therefore signals greater potency in that assay. For orientation: Ki means a measure of affinity in units of concentration, obtained from inhibition or displacement. For orientation: inhibition means the drop in the measured response relative to a control, in per cent.
